According to ChEMBL document CHEMBL1150314, “Design and synthesis of N-alkyl oxindolylidene acetic acids as a new class of potent Cdc25A inhibitors” (Bioorg Med Chem Lett, 2008):

Biological target: T1, M-phase inducer phosphatase 1 (Homo sapiens, UniProt P30304)
T1 sequence (P30304 whole entry): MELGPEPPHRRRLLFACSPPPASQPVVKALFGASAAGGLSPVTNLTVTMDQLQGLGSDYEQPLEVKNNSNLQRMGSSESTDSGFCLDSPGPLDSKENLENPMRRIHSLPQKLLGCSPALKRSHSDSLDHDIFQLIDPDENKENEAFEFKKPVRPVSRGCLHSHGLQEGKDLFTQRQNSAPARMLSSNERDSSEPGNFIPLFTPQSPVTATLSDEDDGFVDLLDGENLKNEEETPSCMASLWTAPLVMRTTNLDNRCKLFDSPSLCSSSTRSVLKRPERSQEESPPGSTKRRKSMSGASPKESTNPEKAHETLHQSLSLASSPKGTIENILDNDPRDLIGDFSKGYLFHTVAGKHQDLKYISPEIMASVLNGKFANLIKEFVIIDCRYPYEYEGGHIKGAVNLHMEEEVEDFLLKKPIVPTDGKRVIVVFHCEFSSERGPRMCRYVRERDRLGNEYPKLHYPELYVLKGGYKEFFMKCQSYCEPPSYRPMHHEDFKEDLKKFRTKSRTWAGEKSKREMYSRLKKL
Experiment: Inhibition of human Cdc25A phosphatase activity
In short: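 Recombinant human Cdc25A catalytic domain; phosphatase activity measured by dephosphorylation of 40 μM O-methylfluorescein monophosphate in 50 mM Tris–HCl pH 8.0, 100 mM NaCl, 1 mM dithiothreitol. IC50 taken as mean of two–five experiments, with standard deviation reported.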

| Compound | IC50 [µM] |
| --- | --- |
| CCCCCCCCCCCCN1C(=O)C(CC(=O)O)c2ccccc21 (stereo not given) | 50 |
| CCCCCCCCCCCCN1C(=O)/C(=C/C(=O)OC)c2ccccc21 | 37 |
| CCCCCCCCN1C(=O)/C(=C/C(=O)O)c2ccccc21 | 78 |
| CCCCCCCCCCCCN1C(=O)/C(=N/O)c2ccccc21 | 33 |
| CCCCCCN1C(=O)/C(=C\C(=O)O)c2ccccc21 | > 100 |
| CCOCCOCCOCCN1C(=O)/C(=C/C(=O)O)c2ccccc21 | > 100 |
| CCCCCCN1C(=O)/C(=C/C(=O)O)c2ccccc21 | > 100 |
| CCCCCCCCN1C(=O)/C(=C\C(=O)O)c2ccccc21 | 39 |
| O=C(O)/C=C1/C(=O)N(CCCc2ccccc2)c2ccccc21 | > 100 |

Now those with a lower IC50, led by results:

| IC50 [µM] | Compound |
| --- | --- |
| 15 | CCCCCCCCCCCCN1C(=O)C(=O)c2ccccc21 |
| 13 | CCCCCCCCCCN1C(=O)/C(=C/C(=O)O)c2ccccc21 |
| 12 | CC(C)CCC[C@@H](C)[C@H]1CCC2/C(=C/C(=O)O)CCC[C@@]21C (stereo not given in full) |
| 12 | CCCCCCCCCCN1C(=O)/C(=C\C(=O)O)c2ccccc21 |
| 8 | CCCCCCCCCCCCn1cc(CC(=O)O)c2ccccc21 |
| 2.9 | CCCCCCCCCCCCN1C(=O)/C(=C\C(=O)O)c2ccccc21 |
| 2.6 | CCCCCCCCCCCCN1C(=O)/C(=C/C(=O)O)c2ccccc21 |
| 2.3 | CCCCCCCCCCCCCCN1C(=O)/C(=C/C(=O)O)c2ccccc21 |
| 1.9 | CCCCCCCCCCCCCCCCN1C(=O)/C(=C/C(=O)O)c2ccccc21 |
| 1.7 | CCCCCCCCCCCCCCN1C(=O)/C(=C\C(=O)O)c2ccccc21 |
| 1.6 | CCCCCCCCCCCCCCCCN1C(=O)/C(=C\C(=O)O)c2ccccc21 |
